From the RNAGym collection of RNA variant scans (doi:10.1126/science.aae0568) come the findings set out here.

This sample holds only a part of the variants without activity.

The labels stand for the following.
B1: tRNA (parent)
chain: GUUCCGUUGGCGUAAUGGUAACGCGUCUCCCUCCUAAGGAGAAGACUGCGGGUUCGAGUCCCGUACGGAACG

Variants of B1 are the subject of the data set. In words: yeast fitness relative to wild type (ratio to wild type); higher = fitter; tRNA-Arg(CCU), competitive growth, 37 C, YPD. Summed up:
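A pool of Saccharomyces cerevisiae strains, each with a tRNA-Arg(CCU) gene variant at the native genomic locus, was competed in YPD at 37°C for 24 hours across six parallel replicates. The variants had been chemically synthesised at a 3% per-site mutation rate over 69 sites, and gene amplicons before and after competition were read by 100-nucleotide paired-end sequencing. Darwinian fitness relative to wild type rested on changes in genotype frequencies. Genotypes required ≥ 100 starting reads, and estimates < 0.5 were set to 0.5.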
On to A15U C24U A37U, for which the yeast fitness is ≤ 0.5.

Take U7C U13C: the yeast fitness is 0.836. For the variant A15U C33U U64G A70C, the yeast fitness was ≤ 0.5. Under C5U A21G G25A A42U G58A stands 0.744; under U3C U54C C61G, 0.577; under U28C A37C, 0.786. Regarding G25A A43U G56A, the yeast fitness was found to be 0.718. Under C5A A21G C31A stands 0.642; under U8C C62U, 0.881; under A20G A70G, 1.02.

Turning to G18A G58C A65U, the yeast fitness was ≤ 0.5.

With U7G G10C C22G, the yeast fitness was ≤ 0.5.

U8C A15G G50A: the yeast fitness amounted to 0.674. Under C4G A43C C61A stands 0.551. Regarding U3C A20C G23C G56C A65C G68A, the yeast fitness was ≤ 0.5. The same measure for U28C G56A: 0.933; for C61G A69C: 0.748.

Consider C5U C34U A69U, for which the yeast fitness was found to be 0.59.

Take C11U U26A C33U U53C: the yeast fitness is ≤ 0.5.

Consider U13C C30G, for which the yeast fitness stood at 0.578. For G12C C60U, the yeast fitness was determined as 0.726. For the variant C5U A37U A69U, the yeast fitness is 0.634.

G9C C27A C29U A37C: the yeast fitness was determined as 0.637. On to C11U C29U G50A C66A, for which the yeast fitness is ≤ 0.5.

With A20G G38C C66A, the yeast fitness was ≤ 0.5.

On to C27G G48A G51A, for which the yeast fitness is 0.527.

Consider A37C A45G C49G, for which the yeast fitness came to 0.578. With U47C G51C U59C, the yeast fitness was ≤ 0.5. The same measure for C4U C24U A36C G63C C66G: ≤ 0.5. The same measure for A40C A70G: 0.979; for C34G G38C U47C C62G A69C: ≤ 0.5. Take U3G C11U A43U A57U C66A: the yeast fitness is ≤ 0.5. Under G56U U59G A70G stands ≤ 0.5.

G12A U54G A65U G67A: the yeast fitness was ≤ 0.5. With G9C A42C C49G G68A, the yeast fitness was ≤ 0.5. Under C5G C55U C61A A65U stands 0.669; under G12A C31U A36C G39C C55U A57U, ≤ 0.5. Under G6C G52C C61A stands ≤ 0.5; under C5G A20C C31A, 0.55.

As for U2C C4A C60A C62U, the yeast fitness was ≤ 0.5. As to C30U G56A G67C, the yeast fitness turned out to be 0.603. The same measure for C34U U35C A69U: ≤ 0.5; for G12A C62U: 0.815. The same measure for A15U G18C C55U A69C: ≤ 0.5. Under C29G G41C C66G G68A stands 0.587. With A15U C29G C31G C60U, the yeast fitness worked out at 0.675. The same measure for U7C G41A A42C G50C A69C: 0.527; for U2C A40C A57C C66U: ≤ 0.5.

U8C A42U G63A A70G: the yeast fitness is ≤ 0.5.

As to C34U A36G G41A U47A G58C G63C G67A, the yeast fitness is ≤ 0.5. On to C11G G51C A65G, for which the yeast fitness amounted to 0.616. On to G10A U13G C27U C46G, for which the yeast fitness was ≤ 0.5.

As for U8G G9U C30A C55U, the yeast fitness is ≤ 0.5. Take U13A A15G: the yeast fitness stood at 0.932. The same measure for G9A C29U U32A A43U C61G A65C C66G: ≤ 0.5.

As to G10C C29U C31U A45C, the yeast fitness was 0.623.

As to A14C A20C C30A C34G C66A, the yeast fitness was ≤ 0.5. Take C27A A43C: the yeast fitness amounted to 0.939. As to C11A C30U A43C G67U, the yeast fitness is ≤ 0.5. Under G25A G52A A57G G67A stands ≤ 0.5; under C29U U35C C61G, 0.672. Regarding U13C A20G C46U U47A A70U, the yeast fitness is ≤ 0.5. As to U35C C62A A69U, the yeast fitness worked out at 0.551. Under G17C U47A stands 0.695; under A15G A45U A70G, 0.617; under G10A A21U A70C, ≤ 0.5.

For G38A A40G C66A, the yeast fitness is 0.597. For C49G G50A U59G, the yeast fitness is ≤ 0.5. As to G25A A40U C61U, the yeast fitness turned out to be 0.669.

On to C11U C61A G67A, for which the yeast fitness was found to be 0.53. As for C5U A14U A15C, the yeast fitness came to 0.727.

Take C5U U32C C49U A57C: the yeast fitness was ≤ 0.5. Under U8G C24G stands 0.537; under U8A C11A C24A C29A C34U C61G, ≤ 0.5.

Consider C11A G18A C27U C34G A42C, for which the yeast fitness was ≤ 0.5.

As for U7A C27A C29G C30G G51A, the yeast fitness turned out to be 0.535. Under U13C C29G A45U C62U stands ≤ 0.5; under U3A C4A U16A C30G U53C C66A, ≤ 0.5; under G18C C27U, 0.71.

Consider C5A C55A, for which the yeast fitness came out at 0.655. The same measure for U2C A37G G68C: ≤ 0.5; for U13A U35A: 0.561.

Consider C5U G48U A70C, for which the yeast fitness came out at 0.707. Under G12A A42G A45G U54A C62A stands ≤ 0.5; under C4A U53C U64A, ≤ 0.5; under C27A U47A G56C A69C, 0.894. Under G25C U64A stands 0.709; under C5U A57G C66U, 0.655; under U3A A14U A57U, ≤ 0.5. Under U2A C30U A42G C60G C62G A65G stands 0.595; under G23A C30A A37G C66U, 0.539; under U16A A21C A36G G44A U59A, ≤ 0.5.

Take C22U G52A C55A C66U: the yeast fitness is 0.526.

For G10A A21G C30A A42C, the yeast fitness was ≤ 0.5. In the case of C27U C30U C34G A37C A57G C61A, the yeast fitness was ≤ 0.5. Regarding G18U C33U C34U C66A A70C, the yeast fitness was ≤ 0.5. Consider C5G U32A C34U, for which the yeast fitness was ≤ 0.5. The same measure for C22U C29U C33U A37C C55A: 0.615; for U8C G12A G51A C66A: ≤ 0.5; for G10A G48C: 0.733.

Turning to U13C C31U A43G C60G, the yeast fitness was ≤ 0.5. The same measure for G6A A15C A36C A42U C55G C61U: ≤ 0.5; for A36C U53G: ≤ 0.5; for C24A A57C C60U G67C: ≤ 0.5. C22A C29G C34G A42C C62G: the yeast fitness was ≤ 0.5. Under A15U U19A C24A stands 0.641; under U2C A14G G48C, 0.709; under C5A G6C C11G C22U C46U G56A, ≤ 0.5.

As for C24A C49A C61G, the yeast fitness was ≤ 0.5.

On to C5G A15U G41C C55A, for which the yeast fitness is ≤ 0.5. As for A21U U59A A70U, the yeast fitness was 0.532.

Take C22A U28A U53G: the yeast fitness was ≤ 0.5. The same measure for A43C G44C C55G C62U: 0.661; for C24U C31G C33U U59A C62U: ≤ 0.5. Under G9A C24G A37G U59A G67A stands ≤ 0.5; under C31G C34U G38A, 0.53; under U3C G12A U28C G48C G63C, ≤ 0.5. Under G44C C55G A69U stands 0.746; under C30G G39A G58U C62A, ≤ 0.5. For U26G U35C, the yeast fitness is 0.657.

For the variant A43G G50A G51A, the yeast fitness is ≤ 0.5. Under C11A A21G C34U A37G U47C A57G C62U stands ≤ 0.5; under A20C A37C C49G, ≤ 0.5. With G23C G52C, the yeast fitness was determined as 0.523. Turning to U13A C29A C31G, the yeast fitness was determined as 0.524. Under G10A C30U C60G C66U stands ≤ 0.5; under U2G C31U U47G, ≤ 0.5.

For the variant G6A C33U A43G, the yeast fitness is ≤ 0.5. Under G9C G41C A45U G50A G67C stands 0.616; under U35G G63A G68C, ≤ 0.5; under U26G A45G C46U U53G C66U A69U, 0.582. U8A C11U A43U C61A A65U: the yeast fitness is ≤ 0.5. On to C22G C27G U47C U59C C62U G68U, for which the yeast fitness was ≤ 0.5. Regarding G44A U47G C49G U54G, the yeast fitness was ≤ 0.5. With A21U C33U, the yeast fitness is 0.732. Turning to G6C A14G A20C C66U, the yeast fitness was ≤ 0.5. As for A21G G52A A57U G67C, the yeast fitness is ≤ 0.5. Under G10A U16A C24A G39C A43U C60U stands ≤ 0.5; under C24A U26G, 0.655; under U28G G52A, 0.681. For the variant A21G A36G G51A A69C, the yeast fitness was ≤ 0.5. Under G6C A40U G56A stands ≤ 0.5; under G9C G58C, 1.06. On to G18C U53A, for which the yeast fitness was ≤ 0.5. Under C11G U28C C34U G44C G50C U53C stands ≤ 0.5; under C33U G48C, 0.778; under G6C A20U A36C A40G A43U A57C, ≤ 0.5. The same measure for A14U C31A: 0.544; for C30G A36C C49A C55A G63C A69C: 0.608. Turning to U13C G48A C61G A69C, the yeast fitness turned out to be 0.594. Under C11A A15U A20C C34G stands ≤ 0.5; under U13A G23C C24G G50A, ≤ 0.5. The same measure for G10A A15U A70G: ≤ 0.5; for G9A A21U C31G: 0.573. Under C27A A45G stands 0.874; under U35A A65C, 0.781. Consider U13A U16A C61G, for which the yeast fitness was ≤ 0.5.

For C34U A36G A40U, the yeast fitness is ≤ 0.5. Under U8A A36G G38C G52C A57U A69U A70G stands ≤ 0.5; under U32G A36U A45G, ≤ 0.5; under G10A A43C, 0.811.

In the case of U7G G9A C30G G51C, the yeast fitness is ≤ 0.5. Under A20U C29G A45G A69U stands 0.525; under C11G A42C A57U, 0.564. Consider G17A A20G A57C, for which the yeast fitness turned out to be 0.558. Under A20G A36C A45C G52A G67U stands ≤ 0.5; under C11U U59C, 0.937.
